“And” between values parts separate entries of the source, which are not always exact repeats. Equal entries are not always repeated.
System: U2OS
Test: Multiplex assay against U2OS
Type: toxicity, cell-based
Settings: human, 1 µM, compound concentration 1 uM
Summary of the method: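 Imaging took place on a CQ1 microscope at 37°C and 5% CO2 once compound had been added to live cells stained at seeding with Hoechst33342, BioTracker Green Microtubule Cytoskeleton Dye, MitoTracker Red and Annexin V Alexa Fluor 680. CellPathfinder machine-learning gating classed cells as Hoechst high-intensity objects or normal cells, classed normal cells as having healthy, pyknosed or fragmented nuclei, and classed pyknosed cells as mitotic or apoptotic. Tubulin, mitochondrial-mass and membrane-permeability phenotypes are per cents of the healthy-nucleus cells.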

For `C[C@]1(O)C[C@@H](c2nc(-c3ccc4ccc(-c5ccccc5)nc4c3)c3c(N)nccn32)C1` [LINSITINIB], the “Population Apoptotic (%)” value (12 h, replicate 1) was 57% and 35%, the “Population Fragmented Nuclei (%)” value (12 h, replicate 1) was 10% and 3% and the “Population Healthy Nuclei (%)” value (12 h, replicate 1) was 79% and 85%. The “Population Hoechst High Intensity Objects (%)” value (12 h, replicate 1) was 2% and 4%, the “Population Mitochondria Different-Phenotype (%)” value (12 h, replicate 1) was 17% and 28% and the “Population Mitotic Cells (%)” value (12 h, replicate 1) was 42% and 64%. For the same compound, the “Population Normal (%)” value (12 h, replicate 1) was 97% and 95%, the “Population Pyknosed Nuclei (%)” value (12 h, replicate 1) was 9% and 11% and the “Population Tubulin-Different-Phenotype (%)” value (12 h, replicate 1) was 50%. The “Total Cell Count” value (12 h, replicate 1) was 132 and 196, the “Population Apoptotic (%)” value (12 h, replicate 2) was 50% and 33% and the “Population Fragmented Nuclei (%)” value (12 h, replicate 2) was 13% and 5%. The “Population Healthy Nuclei (%)” value (12 h, replicate 2) was 81% and 89%, the “Population Hoechst High Intensity Objects (%)” value (12 h, replicate 2) was 8% and 19% and the “Population Membrane Permeable-Phenotype (%)” value (12 h, replicate 2) was 39% and 16%. The “Population Mitochondria Different-Phenotype (%)” value (12 h, replicate 2) was 16% and 25%, the “Population Mitotic Cells (%)” value (12 h, replicate 2) was 50% and 66% and the “Population Normal (%)” value (12 h, replicate 2) was 91% and 80%. The “Population Pyknosed Nuclei (%)” value (12 h, replicate 2) was 5% and 4%, the “Population Tubulin-Different-Phenotype (%)” value (12 h, replicate 2) was 45% and 28% and the “Total Cell Count” value (12 h, replicate 2) was 83 and 65. For the same compound, the “Population Apoptotic (%)” value (24 h, replicate 1) was 48% and 53%, the “Population Fragmented Nuclei (%)” value (24 h, replicate 1) was 4% and the “Population Healthy Nuclei (%)” value (24 h, replicate 1) was 76% and 87%. The “Population Membrane Permeable-Phenotype (%)” value (24 h, replicate 1) was 23% and 8%, the “Population Mitochondria Different-Phenotype (%)” value (24 h, replicate 1) was 20% and 22% and the “Population Mitotic Cells (%)” value (24 h, replicate 1) was 51% and 46%. The “Population Normal (%)” value (24 h, replicate 1) was 94% and 98%, the “Population Pyknosed Nuclei (%)” value (24 h, replicate 1) was 11% and 8% and the “Population Tubulin-Different-Phenotype (%)” value (24 h, replicate 1) was 41% and 33%. The “Total Cell Count” value (24 h, replicate 1) was 180 and 194, the “Population Fragmented Nuclei (%)” value (24 h, replicate 2) was 12% and 8% and the “Population Healthy Nuclei (%)” value (24 h, replicate 2) was 79% and 84%. For the same compound, the “Population Membrane Permeable-Phenotype (%)” value (24 h, replicate 2) was 27% and 13%, the “Population Mitochondria Different-Phenotype (%)” value (24 h, replicate 2) was 19% and 28% and the “Population Mitotic Cells (%)” value (24 h, replicate 2) was 60% and 100%. For the same compound, the “Population Normal (%)” value (24 h, replicate 2) was 95% and 86%, the “Population Pyknosed Nuclei (%)” value (24 h, replicate 2) was 7% and the “Population Tubulin-Different-Phenotype (%)” value (24 h, replicate 2) was 28% and 38%. For the same compound, the “Total Cell Count” value (24 h, replicate 2) was 114 and 78.
